This is an account of results in ChEMBL document CHEMBL1142198, “Diversity of ampicillin resistance genes and antimicrobial susceptibility patterns in Haemophilus influenzae strains isolated in Korea” (2007).

The structures appear in SMILES notation. In brackets after ≈: the same amount, converted by molar mass.

Common to all, as to type: functional
Test [1] has as its system Haemophilus influenzae. Put plainly: Antimicrobial activity against Haemophilus influenzae BLPAR strains. The method, boiled down: (§1)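 Etest MIC determination on Haemophilus test medium agar inoculated evenly with a broth suspension equivalent to a 0.5 McFarland standard. Once dry, strips for 10 antibiotics applied; incubated 35°C, 5% CO2, 20 h. MIC read at complete growth inhibition. ATCC 49766 and ATCC 49247 included as controls in each batch. Korean clinical isolates 2000–2005 classified by nitrocefin disk and PCR.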

Test [2] deals with Haemophilus influenzae. Put plainly: Antimicrobial activity against Haemophilus influenzae BLPACR strains. The method, boiled down:
as §1

The test system of test [3] is Haemophilus influenzae. Put plainly: Antimicrobial activity against Haemophilus influenzae BLNAS strains. In short, it runs like this:
as §1

Test [4] concerns Haemophilus influenzae. Put plainly: Antimicrobial activity against Haemophilus influenzae BLNAR strains. The method, boiled down: as §1
Test [5] deals with Haemophilus influenzae. Put plainly: Antimicrobial activity against Haemophilus influenzae strains causing clinical infections. In short, it runs like this:
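Etest MICs for 196 clinical-infection isolates collected 2000–2005 at two Seoul tertiary-care hospitals. A 0.5 McFarland broth suspension was spread on Haemophilus test medium agar, strips applied once dry, then incubated 35°C, 5% CO2, 20 h. ATCC 49766 and ATCC 49247 served as controls in each batch.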

Test [6] deals with Haemophilus influenzae. Put plainly: Antimicrobial activity against Haemophilus influenzae strains that are normal flora. The method, boiled down: as §1

With `N[C@@H](C(=O)N[C@@H]1C(=O)N2C(C(=O)O)=C(Cl)CS[C@H]12)c1ccccc1` [CEFACLOR ANHYDROUS], the MIC50 turned out to be 12 µg/mL (≈ 32.6 µM) against Haemophilus influenzae [1]; 16 µg/mL (≈ 43.5 µM) against Haemophilus influenzae [2]; 2 µg/mL (≈ 5.44 µM) against Haemophilus influenzae [3]; 6 µg/mL (≈ 16.3 µM) in the test with Haemophilus influenzae [4]; 8 µg/mL (≈ 21.8 µM) in the test on Haemophilus influenzae [5]; 2 µg/mL (≈ 5.44 µM) with Haemophilus influenzae [6]. In addition, the MIC90 against Haemophilus influenzae [1] came out at 256 µg/mL (≈ 696 µM); against Haemophilus influenzae [2], 256 µg/mL (≈ 696 µM); with Haemophilus influenzae [3], 6 µg/mL (≈ 16.3 µM); against Haemophilus influenzae [4] it was 256 µg/mL (≈ 696 µM); against Haemophilus influenzae [5] it was 256 µg/mL (≈ 696 µM); in the test on Haemophilus influenzae [6] it was 256 µg/mL (≈ 696 µM).
With `CO/N=C(\C(=O)N[C@@H]1C(=O)N2C(C(=O)O)=C(COC(N)=O)CS[C@H]12)c1ccco1` [CEFUROXIME], the MIC50 against Haemophilus influenzae [1] was 1 µg/mL (≈ 2.36 µM); with Haemophilus influenzae [2], 1 µg/mL (≈ 2.36 µM); against Haemophilus influenzae [3], 0.5 µg/mL (≈ 1.18 µM); in the test with Haemophilus influenzae [4], 1 µg/mL (≈ 2.36 µM); against Haemophilus influenzae [5] it was 1 µg/mL (≈ 2.36 µM); against Haemophilus influenzae [6] it was 0.5 µg/mL (≈ 1.18 µM). Moreover, the MIC90 with Haemophilus influenzae [1] amounted to 256 µg/mL (≈ 603 µM); with Haemophilus influenzae [2] it was 256 µg/mL (≈ 603 µM); against Haemophilus influenzae [3], 1 µg/mL (≈ 2.36 µM); in the test on Haemophilus influenzae [4] it was 8 µg/mL (≈ 18.9 µM); with Haemophilus influenzae [5], 8 µg/mL (≈ 18.9 µM); against Haemophilus influenzae [6], 256 µg/mL (≈ 603 µM).
As for `CC[C@H]1OC(=O)[C@H](C)[C@@H](O[C@H]2C[C@@](C)(OC)[C@@H](O)[C@H](C)O2)[C@H](C)[C@@H](O[C@@H]2O[C@H](C)C[C@H](N(C)C)[C@H]2O)[C@](C)(OC)C[C@@H](C)C(=O)[C@H](C)[C@@H](O)[C@]1(C)O` [CLARITHROMYCIN], the MIC50 was 16 µg/mL (≈ 21.4 µM) in the test with Haemophilus influenzae [1]; 16 µg/mL (≈ 21.4 µM) in the test on Haemophilus influenzae [2]; 16 µg/mL (≈ 21.4 µM) with Haemophilus influenzae [3]; 12 µg/mL (≈ 16 µM) in the test with Haemophilus influenzae [4]; 16 µg/mL (≈ 21.4 µM) in the test with Haemophilus influenzae [5]; 16 µg/mL (≈ 21.4 µM) in the test with Haemophilus influenzae [6]. Further, the MIC90 against Haemophilus influenzae [1] is 32 µg/mL (≈ 42.8 µM); with Haemophilus influenzae [2] it was 256 µg/mL (≈ 342 µM); with Haemophilus influenzae [3], 24 µg/mL (≈ 32.1 µM); against Haemophilus influenzae [4] it was 24 µg/mL (≈ 32.1 µM); in the test with Haemophilus influenzae [5], 32 µg/mL (≈ 42.8 µM); in the test on Haemophilus influenzae [6], 32 µg/mL (≈ 42.8 µM).
`C[C@H]1COc2c(N3CCN(C)CC3)c(F)cc3c(=O)c(C(=O)O)cn1c23.C[C@H]1COc2c(N3CCN(C)CC3)c(F)cc3c(=O)c(C(=O)O)cn1c23.O` [LEVOFLOXACIN]: the MIC50 against Haemophilus influenzae [1] was 0.016 µg/mL; with Haemophilus influenzae [2] it was 0.016 µg/mL; in the test with Haemophilus influenzae [3] it was 0.016 µg/mL; against Haemophilus influenzae [4] it was 0.023 µg/mL; in the test with Haemophilus influenzae [5], 0.016 µg/mL; with Haemophilus influenzae [6], 0.023 µg/mL. Further, the MIC90 was 0.032 µg/mL in the test on Haemophilus influenzae [1]; 0.047 µg/mL with Haemophilus influenzae [2]; 0.032 µg/mL in the test with Haemophilus influenzae [3]; 1 µg/mL with Haemophilus influenzae [4]; 0.32 µg/mL in the test on Haemophilus influenzae [5]; 1 µg/mL in the test with Haemophilus influenzae [6].
Take `C[C@@H](O)[C@H]1C(=O)N2C(C(=O)O)=C(S[C@@H]3CN[C@H](C(=O)N(C)C)C3)[C@H](C)[C@H]12` [MEROPENEM]: the MIC50 in the test with Haemophilus influenzae [1] was found to be 0.094 µg/mL (≈ 0.245 µM); in the test with Haemophilus influenzae [2], 0.19 µg/mL (≈ 0.495 µM); against Haemophilus influenzae [3], 0.064 µg/mL (≈ 0.167 µM); with Haemophilus influenzae [4], 0.125 µg/mL (≈ 0.326 µM); with Haemophilus influenzae [5] it was 0.094 µg/mL (≈ 0.245 µM); with Haemophilus influenzae [6], 0.094 µg/mL (≈ 0.245 µM). The MIC90 stood at 32 µg/mL (≈ 83.4 µM) against Haemophilus influenzae [1]; 0.38 µg/mL (≈ 0.991 µM) in the test with Haemophilus influenzae [2]; 0.125 µg/mL (≈ 0.326 µM) against Haemophilus influenzae [3]; 32 µg/mL (≈ 83.4 µM) against Haemophilus influenzae [4]; 32 µg/mL (≈ 83.4 µM) with Haemophilus influenzae [5]; 32 µg/mL (≈ 83.4 µM) with Haemophilus influenzae [6].
With `C=CC1=C(C(=O)O)N2C(=O)[C@@H](NC(=O)/C(=N\OCC(=O)O)c3csc(N)n3)[C@H]2SC1` [CEFIXIME], the MIC50 amounted to 0.047 µg/mL (≈ 0.104 µM) in the test with Haemophilus influenzae [1]; 0.064 µg/mL (≈ 0.141 µM) against Haemophilus influenzae [2]; 0.023 µg/mL (≈ 0.0507 µM) in the test with Haemophilus influenzae [3]; 0.064 µg/mL (≈ 0.141 µM) with Haemophilus influenzae [4]; 0.047 µg/mL (≈ 0.104 µM) with Haemophilus influenzae [5]; 0.047 µg/mL (≈ 0.104 µM) in the test on Haemophilus influenzae [6]. Further, the MIC90 came to 32 µg/mL (≈ 70.6 µM) against Haemophilus influenzae [1]; 256 µg/mL (≈ 565 µM) in the test on Haemophilus influenzae [2]; 0.064 µg/mL (≈ 0.141 µM) against Haemophilus influenzae [3]; 32 µg/mL (≈ 70.6 µM) in the test on Haemophilus influenzae [4]; 0.75 µg/mL (≈ 1.65 µM) in the test on Haemophilus influenzae [5]; 32 µg/mL (≈ 70.6 µM) against Haemophilus influenzae [6].
Regarding `CC1(C)S[C@@H]2[C@H](NC(=O)[C@H](N)c3ccccc3)C(=O)N2[C@H]1C(=O)O` [AMPICILLIN], the MIC50 against Haemophilus influenzae [1] came out at 256 µg/mL (≈ 733 µM); against Haemophilus influenzae [2], 256 µg/mL (≈ 733 µM); in the test with Haemophilus influenzae [3], 0.25 µg/mL (≈ 0.715 µM); against Haemophilus influenzae [4], 0.75 µg/mL (≈ 2.15 µM); in the test on Haemophilus influenzae [5] it was 24 µg/mL (≈ 68.7 µM); against Haemophilus influenzae [6], 0.38 µg/mL (≈ 1.09 µM). In addition, the MIC90 with Haemophilus influenzae [1] was determined as 256 µg/mL (≈ 733 µM); against Haemophilus influenzae [2] it was 256 µg/mL (≈ 733 µM); against Haemophilus influenzae [3] it was 0.38 µg/mL (≈ 1.09 µM); with Haemophilus influenzae [4] it was 256 µg/mL (≈ 733 µM); in the test on Haemophilus influenzae [5], 256 µg/mL (≈ 733 µM); in the test on Haemophilus influenzae [6], 256 µg/mL (≈ 733 µM).
`O=C(N[C@H](CO)[C@H](O)c1ccc([N+](=O)[O-])cc1)C(Cl)Cl` [CHLORAMPHENICOL]: the MIC50 in the test with Haemophilus influenzae [1] was 0.75 µg/mL (≈ 2.32 µM); in the test on Haemophilus influenzae [2], 0.5 µg/mL (≈ 1.55 µM); with Haemophilus influenzae [3], 0.5 µg/mL (≈ 1.55 µM); in the test on Haemophilus influenzae [4], 0.5 µg/mL (≈ 1.55 µM); in the test with Haemophilus influenzae [5] it was 0.5 µg/mL (≈ 1.55 µM); against Haemophilus influenzae [6], 0.75 µg/mL (≈ 2.32 µM). In addition, the MIC90 in the test on Haemophilus influenzae [1] is 12 µg/mL (≈ 37.1 µM); against Haemophilus influenzae [2] it was 8 µg/mL (≈ 24.8 µM); with Haemophilus influenzae [3], 0.75 µg/mL (≈ 2.32 µM); against Haemophilus influenzae [4], 6 µg/mL (≈ 18.6 µM); with Haemophilus influenzae [5], 8 µg/mL (≈ 24.8 µM); with Haemophilus influenzae [6], 4 µg/mL (≈ 12.4 µM).
